In ChEMBL document CHEMBL1122677, “Ring-substituted 1,2-dialkylated 1,2-bis(hydroxyphenyl)ethanes. 3. Synthesis, estrogen receptor binding affinity, and evaluation of antiestrogenic and mammary tumor inhibiting activity of 2,2'-disubstituted butestrols and 6,6'-disubstituted metabutestrols” (1984):

Tests used:
[1] = biological target: T1, Estrogen receptor (Mus musculus) (UniProt O08537+P19785); test: (§1) Uterotrophic effect in mice at 10 ug; type: functional, tissue-based; set-up: unit not given here; settings: Uterus
T1 sequence (O08537 whole entry, looked up): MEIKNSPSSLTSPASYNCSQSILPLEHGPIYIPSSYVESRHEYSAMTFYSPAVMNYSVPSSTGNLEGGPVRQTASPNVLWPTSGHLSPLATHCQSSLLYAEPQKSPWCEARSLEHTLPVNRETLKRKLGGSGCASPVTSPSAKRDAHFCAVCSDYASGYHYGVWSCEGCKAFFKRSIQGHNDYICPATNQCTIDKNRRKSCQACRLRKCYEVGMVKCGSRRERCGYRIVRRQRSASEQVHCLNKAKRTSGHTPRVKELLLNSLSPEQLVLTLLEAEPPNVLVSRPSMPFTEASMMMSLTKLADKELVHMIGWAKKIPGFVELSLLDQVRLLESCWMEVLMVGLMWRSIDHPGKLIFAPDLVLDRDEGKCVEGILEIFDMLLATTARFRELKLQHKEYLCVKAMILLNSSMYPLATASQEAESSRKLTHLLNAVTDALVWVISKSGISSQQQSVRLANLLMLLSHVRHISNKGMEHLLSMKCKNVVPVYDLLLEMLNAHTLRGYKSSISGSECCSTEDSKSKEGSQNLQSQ
T1 sequence (P19785 whole entry, looked up): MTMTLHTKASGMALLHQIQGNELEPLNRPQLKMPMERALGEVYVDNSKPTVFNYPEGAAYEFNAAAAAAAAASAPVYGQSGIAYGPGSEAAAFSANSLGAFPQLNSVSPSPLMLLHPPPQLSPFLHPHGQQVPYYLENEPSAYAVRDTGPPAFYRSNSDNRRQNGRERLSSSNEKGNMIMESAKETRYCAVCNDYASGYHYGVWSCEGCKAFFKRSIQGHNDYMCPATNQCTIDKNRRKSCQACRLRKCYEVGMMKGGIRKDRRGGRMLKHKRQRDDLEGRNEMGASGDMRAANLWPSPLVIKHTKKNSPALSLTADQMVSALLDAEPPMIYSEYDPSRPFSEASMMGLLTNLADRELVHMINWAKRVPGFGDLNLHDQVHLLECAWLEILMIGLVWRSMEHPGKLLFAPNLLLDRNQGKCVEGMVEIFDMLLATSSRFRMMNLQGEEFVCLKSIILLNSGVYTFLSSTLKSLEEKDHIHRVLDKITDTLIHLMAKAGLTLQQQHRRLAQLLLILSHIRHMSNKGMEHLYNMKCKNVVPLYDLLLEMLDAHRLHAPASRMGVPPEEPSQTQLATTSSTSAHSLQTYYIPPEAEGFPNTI
In short: (§2)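 Immature female NMRI mice, 20 days old (14.5 ± 1.2 g), in groups of 10, injected sc daily for 3 days with test compound in 0.1 mL olive oil. Uteri were removed 24 h after the last injection, Bouin-fixed, washed, dried and weighed. Groups were compared by Wilcoxon–Mann–Whitney U test.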

[2] = biological target: T1, Estrogen receptor (Mus musculus); test: (§3) Uterotrophic effect in mice at 1 ug; type: functional, tissue-based; set-up: unit not given here; settings: Uterus; in short: as §2
[3] = biological target: T1, Estrogen receptor (Mus musculus); test: (§4) Uterotrophic effect in mice at 0 ug; type: functional, tissue-based; set-up: unit not given here; settings: Uterus; in short: as §2
[4] = biological target: Estrogen receptor (Bos taurus) (UniProt Q9XSB5+P49884); test: Displacement of [3H]-estradiol from calf uterine estrogen receptor; type: protein assay
In short: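 Calf uterine cytosol incubated with [³H]estradiol and competitor at six concentrations, 4 °C for 16 h. Dextran-coated charcoal stopped incubation; supernatant radioactivity counted after centrifugation. Percent bound plotted vs log concentration; the molar concentrations of estradiol and test compound halving radioligand binding were read off and expressed as relative binding affinity.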

[5] = biological target: T1, Estrogen receptor (Mus musculus); test: Antiuterotrophic effect in mice at 500 ug; type: functional; set-up: unit not given here
In short: (§5)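 Antiestrogenic read-out: inhibition of estrone-stimulated uterine growth in immature female NMRI mice, 20 days old, in groups of 10. Test compound in 0.1 mL olive oil was given sc daily for 3 days. Uteri were taken 24 h after the last dose, fixed in Bouin's solution, washed, dried and weighed.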

[6] = biological target: T1, Estrogen receptor (Mus musculus); test: Antiuterotrophic effect in mice at 5 ug; type: functional; set-up: unit not given here; in short: as §5
[7] = biological target: T1, Estrogen receptor (Mus musculus); test: Antiuterotrophic effect in mice at 50 ug; type: functional; set-up: unit not given here; in short: as §5
[8] = biological target: T1, Estrogen receptor (Mus musculus); test: Uterotrophic effect in mice at 100 ug; type: functional, tissue-based; settings: Uterus; in short: as §2
[9] = biological target: T1, Estrogen receptor (Mus musculus); test: Percent inhibition of uterotrophic effect in mice at 500 ug; type: functional; in short: as §5
[10] = biological target: T1, Estrogen receptor (Mus musculus); test: Uterotrophic effect in mice at 1000 ug; type: functional, tissue-based; settings: Uterus; in short: as §2
[11] = biological target: T1, Estrogen receptor (Mus musculus); test: Antiuterotrophic effect in mice at 0 ug; type: functional; in short: as §5
[12] = biological target: T1, Estrogen receptor (Mus musculus); test: Percent inhibition of uterotrophic effect in mice at 50 ug; type: functional; in short: as §5
[13] = biological target: T1, Estrogen receptor (Mus musculus); test: Percent inhibition of uterotrophic effect in mice at 5 ug; type: functional; in short: as §5
[14] = biological target: T1, Estrogen receptor (Mus musculus); test: Uterotrophic effect in mice at 100 ug (alpha =0.01); type: functional, tissue-based; settings: Uterus; in short: as §2
[15] = biological target: T1, Estrogen receptor (Mus musculus); test: Uterotrophic effect in mice at 1 ug (alpha =0.01); type: functional, tissue-based; settings: Uterus; in short: as §2
[16] = biological target: T1, Estrogen receptor (Mus musculus); test: Uterotrophic effect in mice at 10 ug (alpha =0.01); type: functional, tissue-based; settings: Uterus; in short: as §2
[17] = biological target: T1, Estrogen receptor (Mus musculus); test: as §3; type: functional, tissue-based; settings: Uterus; in short: as §2
[18] = biological target: T1, Estrogen receptor (Mus musculus); test: as §1; type: functional, tissue-based; settings: Uterus; in short: as §2
[19] = biological target: T1, Estrogen receptor (Mus musculus); test: as §4; type: functional, tissue-based; settings: Uterus; in short: as §2
[20] = organism: Rattus norvegicus; test: Percent change in body weight in rats at 5 mg; type: functional
In short: (§6)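 DMBA-induced, hormone-dependent mammary adenocarcinoma in SD rats. Dose is per kg body weight and day, given once daily Monday–Thursday and doubled on Friday. Initial tumors were counted at the start and new tumors during the test. Tumors were scored as complete remission (not palpable), partial remission (≥50% size reduction), no change or progression. Tumor area and body weight change were recorded.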

[21] = organism: Rattus norvegicus; test: Percent change in total tumor area of DMBA-induced hormone dependent mammary carcinoma in rats at 5 mg dose (alpha <0.05)
[22] = organism: Rattus norvegicus; test: Percent unchanged tumors in DMBA-induced hormone dependent mammary carcinoma in rats at 2 mg dose; type: functional; in short: as §6
[23] = biological target: T1, Estrogen receptor (Mus musculus); test: Uterotrophic effect in mice at 10 ug (alpha=0.01); type: functional, tissue-based; settings: Uterus; in short: as §2
[24] = organism: Rattus norvegicus; test: Percent change in total tumor area of DMBA-induced hormone dependent mammary carcinoma in rats at 2 mg dose (alpha <0.05); type: functional; in short: as §6
[25] = organism: Rattus norvegicus; test: Initial tumor number of DMBA-induced hormone dependent mammary carcinoma in rats prior to 5 mg dose; type: functional; in short: as §6
[26] = organism: Rattus norvegicus; test: Final tumor number of DMBA-induced hormone dependent mammary carcinoma in rats after 2 mg dose; type: functional; in short: as §6
[27] = organism: Rattus norvegicus; test: Percent complete remission in DMBA-induced hormone dependent mammary carcinoma in rats at 2 mg dose; type: functional; in short: as §6
[28] = biological target: T1, Estrogen receptor (Mus musculus); test: Uterotrophic effect in mice at 1 ug (alpha=0.01); type: functional, tissue-based; settings: Uterus; in short: as §2
[29] = organism: Rattus norvegicus; test: Initial tumor number of DMBA-induced hormone dependent mammary carcinoma in rats prior to 2 mg dose; type: functional; in short: as §6
[30] = organism: Rattus norvegicus; test: Percent complete remission in DMBA-induced hormone dependent mammary carcinoma in rats at 5 mg dose; type: functional; in short: as §6
[31] = organism: Rattus norvegicus; test: Percent partial remission in DMBA-induced hormone dependent mammary carcinoma in rats at 5 mg dose; type: functional; in short: as §6
[32] = organism: Rattus norvegicus; test: Percent change in body weight in rats at 2 mg; type: functional; in short: as §6
[33] = organism: Rattus norvegicus; test: Percent progressive tumors in DMBA-induced hormone dependent mammary carcinoma in rats at 5 mg dose; type: functional; in short: as §6
[34] = organism: Rattus norvegicus; test: Percent partial remission in DMBA-induced hormone dependent mammary carcinoma in rats at 2 mg dose; type: functional; in short: as §6
[35] = organism: Rattus norvegicus; test: Percent progressive tumors in DMBA-induced hormone dependent mammary carcinoma in rats at 2 mg dose; type: functional; in short: as §6
[36] = organism: Rattus norvegicus; test: Final tumor number of DMBA-induced hormone dependent mammary carcinoma in rats after 5 mg dose; type: functional; in short: as §6
[37] = organism: Rattus norvegicus; test: Percent unchanged tumors in DMBA-induced hormone dependent mammary carcinoma in rats at 5 mg dose; type: functional; in short: as §6
[38] = biological target: T1, Estrogen receptor (Mus musculus); test: Anti-estrogenic activity in mice at 0 ug; type: functional; in short: as §5
[39] = biological target: T1, Estrogen receptor (Mus musculus); test: Anti-estrogenic activity in mice at 50 ug; type: functional; in short: as §5
[40] = biological target: T1, Estrogen receptor (Mus musculus); test: Anti-estrogenic activity in mice at 500 ug; type: functional; in short: as §5
[41] = biological target: T1, Estrogen receptor (Mus musculus); test: Uterotrophic effect in mice at 0.1 ug; type: functional, tissue-based; settings: Uterus; in short: as §2

Effect [1]	Effect [2]	Effect [3]	relative binding affinity (RBA) [4]	Effect [5]	Effect [6]	Effect [7]	Effect [8]	inhibition [9] [%]	Effect [10]	Effect [11]	inhibition [12] [%]	inhibition [13] [%]	SMILES	further results
51.4	50.2	11.8	15										CC(c1ccc(O)cc1F)C(C)c1ccc(O)cc1F (centres undefined)	
			3.4										CC(c1ccc(O)cc1Br)C(C)c1ccc(O)cc1Br (centres undefined)	
20.3	15.4	12.5	2.1	38.7	50.6	39.1	26.2	26	34.6	14.4	25		CC(c1ccc(O)cc1O)C(C)c1ccc(O)cc1O (centres undefined)	
		11.9	1	36.5	43	39			13.1	14.4	25	13	CC(c1cccc(O)c1)C(C)c1cccc(O)c1 (centres undefined)	Effect [14]: 12.6; Effect [15]: 11.7; Effect [16]: 12.4
			1.7	37.2	40.1	39.3	41.8	30		14.4	24	21	CC(c1cc(O)ccc1Cl)C(C)c1cc(O)ccc1Cl (centres undefined)	Effect [17]: 13; Effect [18]: 26.5; Effect [19]: 11.1
40.7	41.6	11.8	4.5										CC(c1ccc(O)cc1Cl)C(C)c1ccc(O)cc1Cl (centres undefined)	
			0.01										CC(c1cc(O)ccc1O)C(C)c1cc(O)ccc1O (centres undefined)	
			5.2	35.6	45.4	40.6	12.5	35	17.4	14.4	20	5	Cc1ccc(O)cc1C(C)C(C)c1cc(O)ccc1C (centres undefined)	Body weight [20]: 1.1; Tumor area [21]: 283; Tumors [22]: 29%; Effect [23]: 14.2; Tumor area [24]: 245; No. of tumors [25]: 25; No. of tumors [26]: 25; Tumors [27]: 11%; Effect [28]: 13.7; Effect [19]: 11.1; No. of tumors [29]: 23; Tumors [30]: 15%; Tumors [31]: 4%; Body weight [32]: 1.5; Tumors [33]: 56%; Tumors [34]: 4%; Tumors [35]: 56%; No. of tumors [36]: 23; Tumors [37]: 25%
			12		43.3		42.2	28	34.8		26	12	CC(c1ccc(O)cc1)C(C)c1ccc(O)cc1 (centres undefined)	Effect [38]: 14.4; Effect [39]: 38.7; Effect [17]: 22.6; Effect [40]: 37.8; Effect [18]: 28; Effect [19]: 11.8; Effect [41]: 17.7
		11.8	29										Cc1cc(O)ccc1C(C)C(C)c1ccc(O)cc1C (centres undefined)	Effect [17]: 36.5; Effect [18]: 39.4; Effect [41]: 29.2
45.2	38.8	12.5	12				47						CCc1cc(O)ccc1C(C)C(C)c1ccc(O)cc1CC (centres undefined)	
